Assay results of several laboratories.
Compare with care: the assays were run in different laboratories.
Target: Cyclin-dependent kinase 15 (CDK15, Homo sapiens, UniProt Q96Q40)

With `O=S(=O)(NC1CCC(c2cc(F)ccc2F)(S(=O)(=O)c2ccc(Cl)cc2)CC1)C(F)(F)F` (stereo not shown) the remaining binding was 100% (cell-free assay; competition with immobilised ligand; 1 µM).
For `Cc1cnc(Nc2ccc(C(=O)N3CCC(N4CCCC4)CC3)cc2)nc1-c1cc2ccccc2s1`, the remaining binding was 99% (binding; competition with immobilised ligand; 1 µM).
The remaining binding of `C[C@H]1CCN(c2nccc(-c3cnn4ncccc34)n2)C1` is reported as 56% (binding; 1 µM).
The remaining binding of `O=C(c1ccc(Nc2ncc(Cl)c(-c3ccc(Cl)s3)n2)cc1)N1CCC(N2CCCC2)CC1` is reported as 43% (binding; competition with immobilised ligand; 1 µM).
With `COc1ncc2cc3ccccc3nc2c1C#N` the remaining binding was 99% (cell-free assay; competition with immobilised ligand; 5 µM).
With `O=C(NCCCN1CCOCC1)c1ccc(Nc2nccc(-c3cc4ccccc4s3)n2)cc1` the remaining binding was 87% (binding; competition with immobilised ligand; 1 µM).
`FC(F)(F)Oc1cccc(-c2cnc3ccc(-c4ccncc4)nn23)c1` gave a remaining binding of 63% (cell-free assay; competition with immobilised ligand; 5 µM).
For `COc1cnc(Nc2cccc(S(N)(=O)=O)c2)nc1N1CCN(c2ccccc2)C(=O)C1`, the remaining binding was 100% (binding; competition with immobilised ligand; 1 µM).
`CS(=O)(=O)c1cc(C2(NC(=O)c3cncc4c3cnn4-c3ccc(F)cc3)CC2)ccn1` gave a remaining binding of 100% (cell-free assay; competition with immobilised ligand; 1 µM).
The remaining binding of `COc1ccnn2ncc(-c3ccnc(N(C)C)n3)c12` is reported as 41% (binding; 1 µM).
`C[C@@H]1CN(c2cc(-c3nn(C)c4ccc(OC5(C)CC5)cc34)ncn2)C[C@H](C)O1` gave a remaining binding of 84% (cell-free assay; competition with immobilised ligand; 1 µM).
With `O=C(Nc1c[nH]nc1C(=O)NC1CCNCC1)c1cc(F)cc(F)c1` the remaining binding was 79% (binding; competition with immobilised ligand; 1 µM).
`CN(CCCC(F)(F)F)c1nccc(-c2cnn3ncccc23)n1` has a remaining binding of 100% (binding; 1 µM).
The remaining binding of `O=C(NCCCC1CCCCC1)c1ccc(CNC(=O)c2cnn(-c3ccccc3)c2C(F)(F)F)cc1` is reported as 77% (cell-free assay; competition with immobilised ligand; 0.1 µM).
`N[C@@H]1CCN(c2nccc(-c3cnn4ncccc34)n2)C1` gave a remaining binding of 100% (binding; 1 µM).
For `Cc1nc(N2CC[C@@H](O)C2)ncc1-c1cc(C(F)(F)F)cc2[nH]ncc12`, the remaining binding was 81% (binding; competition with immobilised ligand; 1 µM).
`CC1CCCN1c1nccc(-c2cnn3ncccc23)n1` (stereo not shown) gave a remaining binding of 100% (binding; 1 µM).
For `C[C@@H](c1ccc(-n2cnc3c(N)ncnc32)cc1)N1CCc2nn(C)c(Cc3ccccc3)c2C1=O`, the remaining binding was 86% (binding; competition with immobilised ligand; 0.1 µM).
The remaining binding of `CN(C)c1nccc(-c2cnc3ncccn23)n1` is reported as 83% (binding; 1 µM).
For `CCN1CCN(Cc2ccc(C(=O)Nc3ccc(C)c(Oc4ccc5c(c4)CC(=O)N5)c3)cc2C(F)(F)F)CC1`, the remaining binding was 100% (binding; competition with immobilised ligand; 1 µM).
`Cn1nc(C(=O)NCc2ccc(C(=O)O)cc2)cc1-c1ccc2[nH]ccc2c1` has a remaining binding of 95% (cell-free assay; competition with immobilised ligand; 0.1 µM).
`c1cnn2ncc(-c3ccnc(N4CCC45COC5)n3)c2c1` gave a remaining binding of 85% (binding; 1 µM).
